PPC-1+TRAIL kill – kills PPC-1 cancer cells in the presence of TRAIL; PPC-1 cells + TRAIL, ATPLite viability luminescence; cell killing (% activity), % at 4 µM or 5 µM; 0.41% of 220,000 active; AID 1443;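 active means cell killing above 50% in the first pass at 4 µM, then a duplicate retest at 5 µM averaging 50% or more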;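 further: plate controls were cells with TRAIL plus DMSO for no effect and medium-only wells lacking cells for full effect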
C8 TRAIL sens – sensitizes caspase-8 expressing cells to TRAIL; NB7+C8 cells + TRAIL, ATPlite viability luminescence; inhibition (viability loss, TRAIL sensitization), % at 10 µM; 1% of 360,000 active; AID 624354;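 active means compounds causing at least 50% loss of cell viability in the single-dose screen, relative to plate controls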
FLuc inhib CS – inhibits firefly luciferase, flagging false hits in luciferase inhibition screens. P08659. ATPLite firefly luciferase biochemical luminescence, 10 min. inhibition, % at 10 µM. 1.5% of 200,000 active. AID 1006;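 active means inhibition above about 50% when tested at 10 µM, limit read from the data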
PKD1 kinase inh – inhibitors of human PKD1 kinase | Q15139 | PKD1 kinase fluorescence polarization assay | inhibition, % (concentration not given with the values) | 0.056% of 200,000 active; in the data active means inhibition above about 50%
Target sequence (Q15139 whole entry, looked up): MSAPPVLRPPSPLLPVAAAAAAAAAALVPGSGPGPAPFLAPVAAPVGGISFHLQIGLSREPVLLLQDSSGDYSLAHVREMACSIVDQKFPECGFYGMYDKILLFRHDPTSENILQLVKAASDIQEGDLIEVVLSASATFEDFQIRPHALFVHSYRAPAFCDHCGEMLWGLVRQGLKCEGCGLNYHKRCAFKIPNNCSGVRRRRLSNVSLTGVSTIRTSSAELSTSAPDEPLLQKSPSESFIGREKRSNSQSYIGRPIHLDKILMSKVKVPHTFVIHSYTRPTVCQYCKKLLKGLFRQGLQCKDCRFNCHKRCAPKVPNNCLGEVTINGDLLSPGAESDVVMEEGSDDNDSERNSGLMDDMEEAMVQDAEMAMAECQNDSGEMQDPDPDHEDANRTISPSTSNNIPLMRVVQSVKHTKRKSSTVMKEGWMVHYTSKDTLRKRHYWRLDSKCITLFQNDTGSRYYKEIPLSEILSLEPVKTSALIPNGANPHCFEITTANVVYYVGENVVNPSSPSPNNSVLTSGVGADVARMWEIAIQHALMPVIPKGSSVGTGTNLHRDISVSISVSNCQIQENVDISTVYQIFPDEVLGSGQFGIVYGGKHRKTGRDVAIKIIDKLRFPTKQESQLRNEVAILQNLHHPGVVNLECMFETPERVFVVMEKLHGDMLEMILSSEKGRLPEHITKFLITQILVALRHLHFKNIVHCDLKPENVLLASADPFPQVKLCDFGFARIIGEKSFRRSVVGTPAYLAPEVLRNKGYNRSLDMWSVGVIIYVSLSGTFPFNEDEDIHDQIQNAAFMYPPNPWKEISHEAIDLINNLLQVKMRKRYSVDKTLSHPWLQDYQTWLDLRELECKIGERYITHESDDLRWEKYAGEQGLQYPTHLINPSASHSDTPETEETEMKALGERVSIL
Wee1 degr inh – blocks degradation of human Wee1 kinase. P30291. HeLa Luc-Wee1K328M stability, luciferase luminescence; 100% = proteasome inhibitor MG132 effect. reporter increase, % at 5 µM. 1.2% of 220,000 active. AID 1321;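 active means activation above the mean of all tested compounds plus 3 SD, set per screening run, cut at about 8.8% in these data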;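 further: cells exposed to compound for 20 h before luminescence read; 0% = DMSO alone and 100% = MG132 at 30 µM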
FLuc stim CS – affects firefly luciferase, flagging false hits in luciferase stimulation screens; P08659; ATPlite luciferase biochemical, luminescence, 10 min; 0 = ATP-free wells, 1 = DMSO control; activation factor at 10 µM; 200,000 tested, under 10 active; AID 1027;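 active means luciferase activation factor, scaled between plate controls, of at least 2 with compound at 10 µM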
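Assay system: Luciferase/luciferin detection reagent, cell-free biochemical luciferase assay / Read-out: luciferase activation / Benchmarks: No-ATP low control, compound-free enzyme-plus-ATP high control / Medium: PBS buffer for ATP / Detection: luminescence measurement of luciferase light output / Schedule: 10 min at ambient temperature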
PPC1 cytotox – kills PPC-1 cells; 50% of 1,200 active; AID 1447; shares compounds with PPC-1+TRAIL kill; cytotoxicity, % at 5 µM; PPC-1 viability, ATPlite luminescence, overnight;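 active means reconfirmed compounds whose average cytotoxicity reaches 50% or more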;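 further: 0% = DMSO-treated cells and 100% = wells holding medium but no cells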
The depositor's hits bear a star. Rows were chosen to be rich in hits. Some 2.2% of all compounds tested hit in one or more screens of this group.

Results for COc1ccc(-c2ccc(SCC(=O)Nc3nnc(C)s3)nn2)cc1 ?
PPC-1+TRAIL kill: 50.5*; C8 TRAIL sens: 54.9*; FLuc inhib CS: 63.8*; PKD1 kinase inh: -5.9; Wee1 degr inh: 5.7; FLuc stim CS: 0.4; PPC1 cytotox: 50.1*

How did CCc1cc2c(=O)c(-c3cnn(-c4ccccc4)c3)c(C)oc2cc1OCC(=O)Nc1cccc(C)c1 do in these assays?
PPC-1+TRAIL kill: 12.0; C8 TRAIL sens: 7.0; FLuc inhib CS: -7.6; PKD1 kinase inh: -10.4; Wee1 degr inh: 1.0; FLuc stim CS: 1.1

How did COc1ccc(N=Nc2nc3ccc(Br)cc3n2C)cc1 do in these assays?
PPC-1+TRAIL kill: 75.8*; C8 TRAIL sens: 79.7*; FLuc inhib CS: 84.3*; PKD1 kinase inh: 15.2; Wee1 degr inh: 9.9*; FLuc stim CS: 0.2; PPC1 cytotox: 72.5*

What do the screens show for `Cc1cc(OC(=O)c2ccc(S(=O)(=O)N3CCOCC3)cc2)c([N+](=O)[O-])c(=O)[nH]1`?
PPC-1+TRAIL kill: -10.9; C8 TRAIL sens: -5.0; FLuc inhib CS: -10.6; PKD1 kinase inh: -2.2; Wee1 degr inh: -2.0; FLuc stim CS: 1.1; PPC1 cytotox: 6.0

What do the screens show for `Cc1ccc(CN2CCNC2=O)cc1`?
PPC-1+TRAIL kill: -1.0; C8 TRAIL sens: 5.4; FLuc inhib CS: -3.6; PKD1 kinase inh: 0.5; Wee1 degr inh: -2.3; FLuc stim CS: 1

How did CC1=NN(C(=O)COc2ccc(C)c(C)c2)C(O)(c2ccc(Cl)cc2)C1 (stereo not given) do in these assays?
PPC-1+TRAIL kill: 30.9; C8 TRAIL sens: 7.6; FLuc inhib CS: -6.1; PKD1 kinase inh: -8.9; Wee1 degr inh: 3.7; FLuc stim CS: 1.1

Results for Cn1c(/C=C/c2ccccc2)nc2ccccc21 ?
PPC-1+TRAIL kill: 80.5*; C8 TRAIL sens: 82.8*; FLuc inhib CS: 93.8*; PKD1 kinase inh: 0.9; Wee1 degr inh: 8.7; FLuc stim CS: 0.1; PPC1 cytotox: 81.7*

What do the screens show for `Cc1cccc(-c2nc(CN3CCN(C(=O)C4CCCO4)CC3)cs2)c1` (stereo not given)?
C8 TRAIL sens: 4.3

Results for CC(C)(C)c1ccc(C(CC(=O)O)NC(=O)c2ccccc2F)cc1 (stereo not given) ?
PPC-1+TRAIL kill: 7.9; C8 TRAIL sens: 0.1; FLuc inhib CS: -4.1; PKD1 kinase inh: 5.5; Wee1 degr inh: 7.9; FLuc stim CS: 1

What do the screens show for `O=S(=O)(c1cccc2ccccc12)N1CCCCC1`?
C8 TRAIL sens: 3.1

How did O=C(COC(=O)c1cccc(S(=O)(=O)N2CCCCC2)c1)NCc1cccc(Cl)c1 do in these assays?
C8 TRAIL sens: -9.8

How did COc1ccc(Cl)cc1NC(=O)CN(C)C(=O)c1cn(-c2ccccc2)nc1-c1cccnc1 do in these assays?
C8 TRAIL sens: 11.0

How did CCCCNC(=O)[C@]1(C)CCC[C@@]2(C)C3CC[C@@]4(C)C[C@]3(CCC21)CC4=O (stereo not given in full) do in these assays?
C8 TRAIL sens: 8.3

How did Cc1cccc(NS(=O)(=O)c2ccc(C)c(C(=O)OCC(=O)Nc3cc(C)on3)c2)c1 do in these assays?
PPC-1+TRAIL kill: 6.5; C8 TRAIL sens: 13.9; FLuc inhib CS: 4.1; PKD1 kinase inh: -1.3; Wee1 degr inh: -1.1; FLuc stim CS: 1; PPC1 cytotox: 7.3

What do the screens show for `COc1cc(NC(=O)COC(=O)CNC(=O)c2ccc(C)cc2)c(C)cc1[N+](=O)[O-]`?
PPC-1+TRAIL kill: 8.9; C8 TRAIL sens: -0.7; FLuc inhib CS: 4.1; PKD1 kinase inh: -3.1; Wee1 degr inh: -0.7; FLuc stim CS: 1

What do the screens show for `Cc1ccccc1NC(=O)Cn1c(CCC(=O)O)ccc1-c1cccs1`?
PPC-1+TRAIL kill: 20.1; C8 TRAIL sens: -0.9; FLuc inhib CS: -0.1; PKD1 kinase inh: 7.9; Wee1 degr inh: -2.0; FLuc stim CS: 1

Results for Cc1cc(C)c2c(N)c(C(=O)Nc3nccs3)sc2n1 ?
PPC-1+TRAIL kill: 81.7*; C8 TRAIL sens: 81.3*; FLuc inhib CS: 94.5*; PKD1 kinase inh: 0.5; Wee1 degr inh: 1.0; FLuc stim CS: 0.1; PPC1 cytotox: 80.8*

How did O=C(NCCN1CCOCC1)c1cc(-c2ccc(F)cc2)nc2ccccc12 do in these assays?
C8 TRAIL sens: 5.9

Source: PubChem BioAssay
